Drawing on ChEMBL document CHEMBL5338787, “Discovery of Novel Bruton's Tyrosine Kinase PROTACs with Enhanced Selectivity and Cellular Efficacy” (J Med Chem, 2023), this text covers Activity, Kd and IC50 for two compounds.

Calls of active or inactive are those of the source. The rule behind the calls is not given here.

Experiment [1] addresses Tyrosine-protein kinase CSK (Homo sapiens) (UniProt P41240). Briefly: Degradation of CSK in human TMD8 cells by measuring protein level at 111 nM for 6 hrs using label free proteomic analysis. The format is cell-based. In a few lines:
(§1)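 TMD8 cells (2 × 10^6) given 111 nM or DMSO for 6 h in duplicate. Lysed in 5% SDS/50 mM TEAB pH 8.5. 200 μg protein reduced (10 mM DTT, 55 °C, 30 min), alkylated (50 mM iodoacetamide), S-Trap processed, then LC-MS/MS. Label-free matched-peptide quantitation against DMSO, human UniProt; Benjamini–Hochberg-corrected p-values.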

For experiment [2], the target named is T1, Zinc finger protein 280D (Homo sapiens) (UniProt Q6N043).
T1 sequence (whole entry): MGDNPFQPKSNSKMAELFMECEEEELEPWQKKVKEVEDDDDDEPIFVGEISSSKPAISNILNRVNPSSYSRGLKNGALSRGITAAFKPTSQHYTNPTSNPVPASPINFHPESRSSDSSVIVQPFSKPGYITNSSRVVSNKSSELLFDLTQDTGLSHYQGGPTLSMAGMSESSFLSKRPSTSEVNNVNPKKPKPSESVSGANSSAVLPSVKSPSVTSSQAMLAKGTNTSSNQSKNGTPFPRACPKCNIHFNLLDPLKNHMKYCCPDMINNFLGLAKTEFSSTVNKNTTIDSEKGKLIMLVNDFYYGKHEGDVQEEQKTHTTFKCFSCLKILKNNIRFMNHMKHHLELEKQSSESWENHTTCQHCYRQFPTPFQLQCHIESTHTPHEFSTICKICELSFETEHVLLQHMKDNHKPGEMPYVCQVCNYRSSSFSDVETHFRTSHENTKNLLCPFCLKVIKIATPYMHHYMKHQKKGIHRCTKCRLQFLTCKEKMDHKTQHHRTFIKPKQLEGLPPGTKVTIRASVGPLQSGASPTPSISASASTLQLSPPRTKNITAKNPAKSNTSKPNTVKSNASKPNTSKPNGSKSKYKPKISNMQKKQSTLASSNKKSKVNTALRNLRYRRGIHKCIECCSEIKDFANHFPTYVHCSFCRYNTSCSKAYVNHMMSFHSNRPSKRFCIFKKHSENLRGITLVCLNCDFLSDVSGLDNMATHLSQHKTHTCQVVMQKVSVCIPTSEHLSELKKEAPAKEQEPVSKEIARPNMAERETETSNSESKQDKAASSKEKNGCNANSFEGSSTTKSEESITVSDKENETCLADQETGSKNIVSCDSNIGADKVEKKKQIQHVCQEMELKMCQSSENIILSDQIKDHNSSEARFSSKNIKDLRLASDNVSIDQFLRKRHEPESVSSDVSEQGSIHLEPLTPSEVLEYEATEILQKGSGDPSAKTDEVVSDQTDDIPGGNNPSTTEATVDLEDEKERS
Briefly: Degradation of […] in human TMD8 cells by measuring protein level at 111 nM for 6 hrs using label free proteomic analysis. The format is cell-based. The method, boiled down: as §1

Experiment [3] has as its system MINO. The experiment in a line: Induction of apoptosis in human MINO cells assessed as downregulation in Mcl-1 level measured at 0.15 to 3000 nM after 48 hrs by Western blot analysis. The format is functional, cell-based. The following applies: dose 0.15-3000 nM. The method, boiled down: (§2)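 TMD8 or Mino cells (2 × 10^6 per well) exposed 48 h to 3000–0.15 nM (3-fold dilution) or 1% DMSO. Lysates BCA-normalised, 8–30 μg per lane on 4–20% Tris-glycine gels, transferred to nitrocellulose, probed with antibodies, HRP chemiluminescence detection and densitometry. Representative of two independent experiments.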
For orientation: A western blot detects proteins with antibodies after separation by electrophoresis.

Experiment [4] deals with T2, Tyrosine-protein kinase BTK (Homo sapiens, UniProt Q06187). The experiment in a line: Binding affinity to full length BTK (unknown origin) assessed as dissociation constant measured at 37 degree C by TR-FRET assay. For orientation: Time-resolved FRET reads energy transfer from a long-lived donor to a nearby acceptor.
Experiment [5] has as its system TMD8. The experiment in a line: Induction of apoptosis in human TMD8 cells assessed as decrease in caspase 3 level measured after 48 hrs by Western blot analysis. The format is functional, cell-based. The following applies: dose 0.15-3000 nM. The method, boiled down:
as §2

The test system of experiment [6] is TMD8. Briefly: Induction of apoptosis in human TMD8 cells assessed as increase in cleaved PARP level measured after 48 hrs by Western blot analysis. It counts as functional, cell-based. Conditions: dose 0.15-3000 nM. The method, boiled down:
as §2

In experiment [7] the target is T3, Protein cereblon/Tyrosine-protein kinase BTK (Homo sapiens, UniProt Q06187+Q96SW2). The experiment in a line: PROTAC activity at BTK/CRBN protein protein interaction in human Ramos cell assessed as degradation of BTK incubated at 111 nM for 17 hrs in presence of -iberdomide at 20 uM measured by Western blot analysis.
In experiment [8] the test system is MINO. Briefly: Induction of apoptosis in human MINO cells assessed as increase in cleaved caspase 3 level measured after 48 hrs by Western blot analysis. The format is functional, cell-based. The following applies: dose 0.15-3000 nM. The method, boiled down: as §2
For experiment [9], the target named is T2, Tyrosine-protein kinase BTK. The experiment in a line: Inhibition of BTK in HEK293 cells using NanoGlo substrate incubated for 2 hrs by NanoBRET assay. The format is cell-based. A general note: Bioluminescence resonance energy transfer reports proximity on the nanometre scale.
For experiment [10], the system named is MINO. The experiment in a line: Induction of apoptosis in human MINO cells measured after 48 hrs by Annexin-V/propidium iodide staining based flow cytometric analysis. The following applies: dose 0.15-3000 nM. The format is functional, cell-based. The method, boiled down: (§3)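 Cells plated at 2 × 10^6 per well and treated 48 h at 3,000–0.15 nM (3-fold dilutions) or 1% DMSO. Harvested, washed in cold PBS, stained with Annexin V Alexa Fluor 488/propidium iodide, analysed by flow cytometry for % live, apoptotic and necrotic cells. Mean of two independent experiments.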

The target in experiment [11] is T3, Protein cereblon/Tyrosine-protein kinase BTK. The experiment in a line: PROTAC activity at BTK/CRBN protein protein interaction in human Ramos cell assessed as degradation of BTK preincubated with neddylation inhibitor MLN-4924 for 2 hrs followed by compound addition at 111 nM for 4 hrs measured by Western blot analysis. It counts as cell-based. In a few lines: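 Ramos cells were pre-treated for 2 h with bortezomib (proteasome inhibitor) or MLN-4924 (NEDD8-activating enzyme inhibitor), then given 111 nM degrader for 4 h. BTK level was assessed by western blot.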

Experiment [12] deals with TMD8. The experiment in a line: Induction of apoptosis in human TMD8 cells measured after 48 hrs by Annexin-V/propidium iodide staining based flow cytometric analysis. The format is functional, cell-based. Conditions: dose 0.15-3000 nM. In a few lines: as §3
The test system of experiment [13] is MINO. The experiment in a line: Induction of apoptosis in human MINO cells assessed as decrease in PARP level measured after 48 hrs by Western blot analysis. Conditions: dose 0.15-3000 nM. The format is functional, cell-based. In a few lines: as §2
In experiment [14] the test system is MINO. Briefly: Induction of apoptosis in human MINO cells assessed as downregulation in Bcl-2 level measured at 0.15 to 3000 nM after 48 hrs by Western blot analysis. The following applies: dose 0.15-3000 nM. The format is functional, cell-based. In a few lines:
as §2

Experiment [15] has as its system MINO. Briefly: Induction of apoptosis in human MINO cells assessed as increase in cleaved PARP level measured after 48 hrs by Western blot analysis. The format is functional, cell-based. The following applies: dose 0.15-3000 nM. In a few lines:
as §2

Experiment [16] has as its system TMD8. The experiment in a line: Induction of apoptosis in human TMD8 cells assessed as downregulation in Bcl-2 level measured at 0.15 to 3000 nM after 48 hrs by Western blot analysis. The format is functional, cell-based. Conditions: dose 0.15-3000 nM. The method, boiled down: as §2
The target of experiment [17] is T3, Protein cereblon/Tyrosine-protein kinase BTK. Briefly: PROTAC activity at BTK/CRBN protein protein interaction in human JeKo-1 cell assessed as Hook effect incubated at >333 nM for 17 hrs measured by Western blot analysis. It counts as cell-based. In a few lines:
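Ramos or JeKo-1 cells (2 × 10^6 per well) were exposed for 17 h to 3000–0.15 nM PROTAC in 3-fold steps. Cells were lysed and analysed by western blot, with BTK normalised to β-actin. DC50 and Dmax come from the dose-response; DC50 is the mean ± SD of two independent experiments.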

T3 sequence (Q06187 2-659 limits assumed): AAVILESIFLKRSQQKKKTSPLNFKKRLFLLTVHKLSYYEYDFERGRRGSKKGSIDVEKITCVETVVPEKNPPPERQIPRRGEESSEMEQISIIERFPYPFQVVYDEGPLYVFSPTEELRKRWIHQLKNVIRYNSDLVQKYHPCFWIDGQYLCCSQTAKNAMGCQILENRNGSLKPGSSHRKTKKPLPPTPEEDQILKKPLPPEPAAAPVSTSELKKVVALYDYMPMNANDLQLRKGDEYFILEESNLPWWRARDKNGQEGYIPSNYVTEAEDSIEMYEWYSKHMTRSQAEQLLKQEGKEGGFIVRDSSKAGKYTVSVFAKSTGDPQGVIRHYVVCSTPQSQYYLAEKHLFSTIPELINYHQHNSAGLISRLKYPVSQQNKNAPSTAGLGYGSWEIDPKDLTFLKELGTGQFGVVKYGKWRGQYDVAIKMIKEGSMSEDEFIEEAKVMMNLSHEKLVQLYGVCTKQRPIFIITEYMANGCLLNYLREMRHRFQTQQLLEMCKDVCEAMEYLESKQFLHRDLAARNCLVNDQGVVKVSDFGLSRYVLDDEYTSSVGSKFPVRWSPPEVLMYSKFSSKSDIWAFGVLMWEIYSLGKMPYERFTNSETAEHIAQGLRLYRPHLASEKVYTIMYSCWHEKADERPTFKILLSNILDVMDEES
T3 sequence (Q96SW2 whole entry partner): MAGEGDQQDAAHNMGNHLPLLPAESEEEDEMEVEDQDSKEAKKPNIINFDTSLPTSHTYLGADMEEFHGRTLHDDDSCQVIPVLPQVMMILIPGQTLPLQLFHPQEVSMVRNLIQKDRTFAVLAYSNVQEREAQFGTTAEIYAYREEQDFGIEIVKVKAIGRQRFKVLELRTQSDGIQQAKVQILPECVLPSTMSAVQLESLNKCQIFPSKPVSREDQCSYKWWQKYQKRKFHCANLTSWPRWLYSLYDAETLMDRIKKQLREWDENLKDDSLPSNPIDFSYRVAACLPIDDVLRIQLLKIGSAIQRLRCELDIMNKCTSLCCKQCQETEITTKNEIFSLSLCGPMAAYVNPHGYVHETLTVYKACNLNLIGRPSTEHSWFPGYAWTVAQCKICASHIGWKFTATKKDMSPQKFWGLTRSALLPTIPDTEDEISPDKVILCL
Chain of Tyrosine-protein kinase CSK (Homo sapiens) (P41240 2-450 limits assumed): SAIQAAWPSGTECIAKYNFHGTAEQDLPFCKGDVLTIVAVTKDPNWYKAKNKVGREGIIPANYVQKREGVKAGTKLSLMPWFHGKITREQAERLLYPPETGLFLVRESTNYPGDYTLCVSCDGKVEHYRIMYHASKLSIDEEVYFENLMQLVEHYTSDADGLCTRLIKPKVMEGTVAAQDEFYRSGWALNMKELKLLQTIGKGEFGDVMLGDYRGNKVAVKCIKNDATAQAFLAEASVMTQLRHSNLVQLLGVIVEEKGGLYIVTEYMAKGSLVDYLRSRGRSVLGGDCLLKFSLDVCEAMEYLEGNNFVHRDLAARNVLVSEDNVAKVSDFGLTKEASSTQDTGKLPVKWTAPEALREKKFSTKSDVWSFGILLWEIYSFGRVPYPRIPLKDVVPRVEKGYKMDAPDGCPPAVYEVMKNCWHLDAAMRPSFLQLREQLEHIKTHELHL
T2 sequence (Q06187 whole entry): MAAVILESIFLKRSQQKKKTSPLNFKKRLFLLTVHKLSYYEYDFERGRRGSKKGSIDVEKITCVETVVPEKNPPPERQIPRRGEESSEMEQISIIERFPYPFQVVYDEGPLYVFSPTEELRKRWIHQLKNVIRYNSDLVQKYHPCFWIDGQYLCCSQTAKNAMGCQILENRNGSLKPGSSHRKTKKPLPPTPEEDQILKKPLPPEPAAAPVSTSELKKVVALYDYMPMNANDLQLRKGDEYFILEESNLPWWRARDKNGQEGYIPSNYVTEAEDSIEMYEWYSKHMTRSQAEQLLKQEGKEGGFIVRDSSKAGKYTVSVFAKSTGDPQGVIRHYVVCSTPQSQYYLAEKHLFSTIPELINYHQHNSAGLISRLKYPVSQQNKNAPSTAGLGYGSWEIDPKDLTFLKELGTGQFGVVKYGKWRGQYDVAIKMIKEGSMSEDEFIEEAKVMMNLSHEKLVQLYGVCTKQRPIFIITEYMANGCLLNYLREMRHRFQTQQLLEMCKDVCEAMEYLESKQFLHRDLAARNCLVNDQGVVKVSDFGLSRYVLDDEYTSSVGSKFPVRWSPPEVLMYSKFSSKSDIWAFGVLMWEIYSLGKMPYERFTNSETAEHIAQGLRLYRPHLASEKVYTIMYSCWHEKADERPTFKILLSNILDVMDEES

Take `C[C@H]1CN(C(=O)COc2cccc3c2C(=O)N(C2CCC(=O)NC2=O)C3=O)CCN1c1ccc(Nc2cc(-c3ccnc(N4CCn5c(cc6c5CC(C)(C)C6)C4=O)c3CO)cn(C)c2=O)nc1` (some centres undefined): the result in experiment [1] was inactive. Also, in experiment [2], the result was Active.
One may read the Kd as a measure of binding affinity in units of concentration. A word on the IC50: it is the concentration at which inhibition is half-maximal. Read a high IC50 as a need for much substance. As to `C[C@H]1CN(C(=O)CNc2cccc3c2C(=O)N(C2CCC(=O)NC2=O)C3=O)CCN1c1ccc(Nc2cc(-c3ccnc(N4CCn5c(cc6c5CC(C)(C)C6)C4=O)c3CO)cn(C)c2=O)nc1` (some centres undefined), the result (in the experiment with MINO [3]; in experiment [2]; in the experiment on TMD8 [5]; in the experiment on TMD8 [6]; with MINO [8]; in the experiment with MINO [13]) was Active. The result (with MINO [14]; with MINO [15]; in the experiment with TMD8 [16]; in [17]) was Active. Further, the result in [1], in experiment [7] and in experiment [11] was inactive. Moreover, in experiment [4], the Kd came out at 2.28 nM. In [9], this compound had an IC50 of 97 nM. Moreover, the Activity result in the experiment on MINO [10] and in the experiment on TMD8 [12] was “Dose-Dependent Effect” throughout.
